ChEMBL document CHEMBL4229349, “Challenging clinically unresponsive medullary thyroid cancer: Discovery and pharmacological activity of novel RET inhibitors” (Eur J Med Chem, 2018)

What was measured:
[1] = Metabolic stability in human liver microsomes assessed as parent compound remaining at 1 uM after 15 mins in presence of NADPH by HPLC-MS/MS analysis; format: ADME, microsome; settings: read-out: Stability
Method in brief: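 The compound was incubated at 1 µM with human liver microsomes for 15 min, and the percentage of parent compound remaining was measured.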

[2] = Metabolic stability in human plasma assessed as parent compound remaining at 1 uM after 1 hr by HPLC-MS/MS analysis; format: ADME, cell-free; settings: read-out: Stability
Method in brief: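 The compound was incubated in human plasma for 1 h, and stability was expressed as the percentage of parent compound remaining.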

Clc1ccc(SCc2n[nH]c(-c3ccc(Cl)cc3)n2)cc1
remaining at […], 1 µM [1]: 40% | remaining at 1 h, 1 µM [2]: 85%
